Screens: PubChem, several laboratories
TRPN1 ag – zebrafish TRPN1 (NompC) channel agonism; HEK293 zebrafish TRPN1-YFP, Fluo-8 calcium fluorescence; 100% = response to 87 µM carbachol; activation, % at 3 µM; hit rate 0.18% among 220,000;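 active means activation above its plate's cutoff, the mean activation of test wells on that plate plus 3 SD, cut at about 19% in these data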;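 further: 0% = DMSO alone and 100% = 87 µM carbachol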
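Assay system: Zebrafish TRPN1-YFP in HEK293 cells | Incubation: Dye loading 1 h at 37 °C, then 30 min room temperature | Measured by: Kinetic Fluo-8 fluorescence, ex 470-495, em 515-575 nm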
TRPML3 agonist – agonists of human TRPML3 channel; Q8TDD5; HEK293 TRPML3-YFP, Fluo-8 calcium fluorescence; 100% = the carbachol control signal; activation, % at 3 µM; hit rate 0.29% among 220,000;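 active means activation above its plate's cutoff, the mean activation of the plate's test wells plus 3 SD, cut at about 12% in these data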;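 further: 0% = DMSO only wells and 100% = carbachol wells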
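Material: TRPML3-YFP stable HEK293 cells | Dosing: One concentration, 3 µM nominal, 0.3% DMSO | Timing: 125 s total fluorescence read per well | Technique: Fluo-8 calcium dye fluorescence, ex 470-495, em 515-575 nm | Measure: Percent activation from peak-to-basal fluorescence ratio, scaled between DMSO and carbachol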
GPR7 antag – blocks human GPR7 receptor signaling. inhibition, % at 4.4 µM. P48145. GPR7-expressing cells, fluorescence antagonist assay. hit rate 1.1% among 290,000; in the data active means inhibition above about 16%, passing the limit was not always enough;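 further: cells stimulated with the agonist NPW; 0% = agonist with vehicle and 100% = vehicle without agonist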
Target sequence (P48145 whole entry, looked up): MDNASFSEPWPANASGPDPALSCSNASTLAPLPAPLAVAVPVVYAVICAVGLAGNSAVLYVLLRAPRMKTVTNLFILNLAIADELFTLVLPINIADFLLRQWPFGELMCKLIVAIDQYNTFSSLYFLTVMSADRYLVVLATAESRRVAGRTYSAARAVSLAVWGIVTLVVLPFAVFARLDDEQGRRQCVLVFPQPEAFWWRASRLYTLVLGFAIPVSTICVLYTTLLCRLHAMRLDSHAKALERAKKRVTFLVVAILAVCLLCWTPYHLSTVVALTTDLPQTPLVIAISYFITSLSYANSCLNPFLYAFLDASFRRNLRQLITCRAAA
CRFR2-BP antag – blocks CRF-induced signaling of the CRF-BP/CRF-R2 complex | HEK293 CRF-R2/CRF-BP, CRF-induced calcium fluorescence | inhibition, % at 11.8 µM | hit rate 0.59% among 350,000;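 active means inhibition of the ligand-induced calcium signal above about 50% at the single tested concentration, limit read from the data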
CRFBP-R2 agonist – agonists of human CRF-binding protein/CRF-R2 receptor complex | HEK293 CRF-R2/CRF-BP, calcium dye fluorescence (FLIPR); percent of saturating CRF peptide response | AID 588473 | hit rate 0.46% among 350,000 | activation, % at 13.2 µM;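 active means activation of at least 50%, plus an integration ratio under a set limit after plate pattern correction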;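 further: plate controls were neutral control wells without compound for no effect and CRF at EC100 for full effect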
The depositor's hits bear a star; nt = no result given. Sampled rows, rich in hits. Any-hit rate of the full collection: about 2%.

SMILES	TRPN1 ag	TRPML3 agonist	GPR7 antag	CRFR2-BP antag	CRFBP-R2 agonist
Cc1ccc(-c2nc(N3CCOCC3)sc2C(=O)N2CCCCC2)cc1	0	-1	25*	1	0
O=C(c1ccc(-c2ccc([N+](=O)[O-])cc2Cl)o1)N1CCOCC1	0	0	20*	3	-1
O=C(Nc1cc2c3c(c1)CC(=O)N3CCC2)C1CC1	nt	nt	nt	9	-2
Cn1c(=O)oc2cc(S(=O)(=O)N3CCN(c4ccccc4)CC3)ccc21	3	1	-17	-28	0
CCc1nnc2n1N=C(c1ccc([N+](=O)[O-])cc1)CS2	1	0	-11	-1	0
CCOc1ccc(C(=O)Nc2cc(NC(=O)c3ccc(OCC)c(Cl)c3)cc(C(=O)O)c2)cc1Cl	0	1	-22	-15	22
CC(=O)Nc1cccc(NC(=O)CSc2ncc(-c3ccc(Cl)cc3)n2Cc2ccco2)c1	4	0	37*	8	1
O=C(O)c1ccc(N/N=C/C=C/c2ccccc2[N+](=O)[O-])cc1	2	-1	19*	-33	7
Cc1cc2nc[nH]c(=O)n2n1	nt	nt	nt	8	2
C/C(=N\NC(=O)c1cccc(Cl)c1)C1C(=O)c2ccccc2C1=O	1	0	-5	85*	26
O=C(O)CCC(=O)Nc1ccc(Br)c(Cl)c1	0	0	-7	67*	-3
Cc1nc2ccccc2n1CC(O)COC1CCCCC1 (configuration not stated)	3	1	-7	53*	-2
COc1ccccc1Nc1ccc(S(=O)(=O)N2CCCCC2)cc1[N+](=O)[O-]	0	0	-4	51*	-2
Cc1ccc(-c2nnc(SCC(=O)NC3CC3)o2)cc1	nt	nt	-4	11	-1
CCC(C)NC(=O)CSc1nnc(-c2ccc(OC)c(OC)c2)c(-c2ccc(OC)c(OC)c2)n1 (configuration not stated)	nt	nt	-8	-3	-1
O=c1c(/C=N/Nc2ccccc2)c(Sc2nnnn2-c2ccccc2)nc2ccccn12	0	1	-13	-106	99*
CC1CCCC(C)N1C(=O)COC(=O)c1nn(C)c(=O)c2ccccc12 (configuration not stated)	nt	nt	-4	1	1
COc1ccccc1OCC(=O)NNC(=O)c1cnccn1	0	0	1	56*	-3
COc1cc(/C=C2\C(=O)N(c3ccc(NC(C)=O)cc3)N=C2c2ccccc2)ccc1O	1	0	-5	68*	0
Cc1noc(C)c1COC(=O)c1cc(C)n(-c2ccccc2)c1C	-1	-1	13	50*	0
CC(=O)c1c(C)[nH]c(C(=O)COc2cc(C)ccc2C(C)C)c1C	3	1	25*	6	1
CCC(C)c1ccccc1NC(=O)CN(CC)CC(=O)Nc1ccc2c(c1)OCCO2 (configuration not stated)	nt	nt	nt	5	-1
CC1(C)CC(=O)C2=C(C1)c1c(ccc3ccccc13)NC2c1cc([N+](=O)[O-])cc([N+](=O)[O-])c1O (configuration not stated)	-1	-1	-4	78*	-1
CCOC(=O)c1cccc(NS(=O)(=O)c2ccc(NC(C)=O)cc2)c1	-1	1	-9	5	-2
CCOC(=O)/C=c1/s/c(=C/c2ccc3cc(OC)ccc3c2)c(=O)n1CC(=O)NCC1CCCO1 (configuration not stated)	nt	nt	nt	-45	79*
SMILES	TRPN1 ag	TRPML3 agonist	GPR7 antag	CRFR2-BP antag	CRFBP-R2 agonist
CCc1nnc(NC(=O)CCC(=O)N2CCN(c3cc(Cl)ccc3C)CC2)s1	nt	nt	-8	-3	0
COc1ccccc1N1CCN(C(=O)C2CCCN(S(=O)(=O)c3ccc(C)cc3)C2)CC1 (configuration not stated)	nt	nt	nt	-6	0
COc1cccc(C2C(C(=O)c3ccc(C)o3)=C(O)C(=O)N2CCN2CCOCC2)c1OC (configuration not stated)	nt	nt	-14	124*	-1
O=C(c1ccccc1)c1ccc(OCC(O)CNCc2ccc(F)cc2)cc1 (configuration not stated)	nt	nt	16	-33	4
Cc1ccc(S(=O)(=O)N(C)c2ccc(C(=O)N3CCN(Cc4ccc5c(c4)OCO5)CC3)cc2)cc1	3	3	13	49	0
NS(=O)(=O)c1ccc(-n2cccc2C=O)cc1	0	0	-11	23	-2
COc1ccc(OCCOc2ccc(S(=O)(=O)N3CCCC3)cc2[N+](=O)[O-])cc1	nt	nt	nt	-21	21
CCOc1cc(N(CC)CC)ccc1/C=C(/C#N)c1nc2ccccc2[nH]1	7	3	0	-171	97*
Clc1cccc(CSc2nnc(-c3ccccn3)n2Cc2ccco2)c1	-2	-1	21*	12	-1
Cc1ccc(NC(=O)CSc2nnc3n2CCCCC3)cc1S(=O)(=O)N1CCOCC1	nt	nt	nt	5	1
COc1ccc(CN(C)C(=O)c2cnc(C)cn2)c(OC)c1OC	nt	nt	-16	2	0
CCN(CC)S(=O)(=O)c1cc(OC)c(C)cc1C	-2	1	-1	69*	-2
CCN1C(=O)/C(=C/c2cccs2)SC1=Nc1ccc(OC)cc1	1	0	-4	-1	-1
CN1Cc2c(N3CCOCC3)nc3sc(C(=O)c4ccc(Br)cc4)c(N)c3c2CC1(C)C	1	2	44*	-19	3
COc1ccc(CC2(CO)CCN(Cc3ccc(NC(C)=O)cc3)CC2)cc1	1	1	-20	-5	-2
C=CCN1C(c2ccccc2)=CS/C1=C(/C#N)c1nnc(N2CCOCC2)n1-c1ccccc1	-1	1	-3	-23	26
N#Cc1ccc(NC(=O)COC(=O)c2cccc(S(=O)(=O)N3CCCC3)c2)cc1	nt	nt	nt	19	3
COc1ccc(-c2cc(C3CCN(c4cc(Cl)nc(N)n4)CC3)[nH]n2)cc1	6	0	7	-18	0
CCn1cc(C(=O)NCCCN(CC(C)C)CC(C)C)c(=O)c2cc(S(=O)(=O)N(C)C3CCCCC3)ccc21	nt	nt	-12	-65	76*
CCS(=O)(=O)Nc1cccc(C2=NN(S(=O)(=O)c3ccc(F)cc3)C(c3cccs3)C2)c1 (configuration not stated)	-1	0	14	2	0
Cc1cc(C(=O)N2CCN(C/C=C/c3ccccc3)CC2)cs1	1	1	20*	40	-4
Clc1ccc2nncn2n1	1	1	-6	77*	0
CC(C)[C@H](NC(=O)N1CCn2c1nc1ccccc12)C(=O)N[C@H](C(=O)O)c1ccccc1	nt	nt	5	2	-2
COc1ccccc1S(=O)(=O)Cc1ccc(C(=O)NCc2ccccc2)o1	nt	nt	-4	55*	0
O=C1N/C(=C/c2ccc(N3CCOCC3)o2)C(=O)N1c1cccc(Cl)c1	0	1	-16	70*	8
